Experimental findings from the array DNA melting data of Ke et al. (doi:10.1101/2024.01.08.574731) are described below.

Series [1] in a line: folding enthalpy; higher = less favourable; fluorescence melt of hairpins on a sequencing array, two-state fit. The following applies: sodium 0.088 M. The essentials:
(§1)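 Melting temperature and folding enthalpy were obtained by bootstrapped two-state fitting. Fits used Cy3 fluorescence of library hairpins with annealed Cy3 and quencher oligos on a sequenced MiSeq flow cell, imaged in 50 mM Na-HEPES pH 8.0, 25 mM NaCl in 2.5 °C steps up to 60 °C and normalised to pre-quench Cy3 and control constructs. Four replicates were combined by inverse-variance weighting, and fitted temperatures were raised by 9.35 °C to match UV melts.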

The nature of series [2]: melting temperature; fluorescence melt of hairpins on a sequencing array, two-state fit, raised by 9.35 °C to match UV melts. The settings on record: sodium 0.088 M. Put shortly: as §1

Consider GCCGGGCGAAAGCGAGGC (((..((....))..))), for which the folding enthalpy in series [1] is -43.3 kcal/mol. Moreover, in series [2], the Tm was found to be 66.1 °C.
On the same counts, the results for GCCGGGCGAAAGCGCAGC ((.(.((....)).).)) are -13.2 kcal/mol and 43.3 °C.
As to GCCGGGCGAAAGCGCCGC ((.(.((....)).).)), in series [1], the folding enthalpy is -11.5 kcal/mol. The Tm in series [2] came to 48.7 °C.
In the same order, the values of GCCGGGCGAAAGCTGGGC (((..((....))..))) are -26.3 kcal/mol and 61.2 °C.
On the same counts, the results for GCCGGTCGAAAGACGGGC (((.(((....))).))) are -39.9 kcal/mol and 63.9 °C.
On the same counts, the results for GCCGTAACGAAAGTTGGC (((..(((....)))))) are -20.9 kcal/mol and 49.4 °C.
For the sequence GCCGTACGAAAGTAGGC (((.(((....)))))), in series [1], the folding enthalpy was -33.6 kcal/mol. In addition, the Tm in series [2] was found to be 67.4 °C.
In the same order, the values of GCCGTAGGAAACTACGAC (.(((((....))))).) are -18.5 kcal/mol and 40.8 °C.
Consider GCCGTAGGAAACTGTGGC (((..((....))..))), for which, in series [1], the folding enthalpy was -11.4 kcal/mol. Also, the Tm in series [2] is 43.3 °C.
In the same order, the values of GCCGTCACGAAAGTGGGC (((..(((....)))))) are -19.5 kcal/mol and 48.5 °C.
In the same order, the values of GCCGTCGAAAGACAGGGC ((((((....)))..))) are -38.8 kcal/mol and 54.4 °C.
In the same order, the values of GCCGTCGAAAGACCAGGC ((((((....)))..))) are -17.5 kcal/mol and 48.9 °C.
Turning to GCCGTGCGAAAGCACAGC ((.((((....)))).)), the folding enthalpy in series [1] was -14 kcal/mol. Further, in series [2], the Tm was 61.2 °C.
In the same order, the values of GCCGTGCGAAAGCAGCGC ((..(((....)))..)) are -13.9 kcal/mol and 55.9 °C.
In the same order, the values of GCCGTGCGAAAGCAGTGC ((..(((....)))..)) are -12.4 kcal/mol and 44.7 °C.
In the case of GCCGTGCGAAAGCCTGGC (((..((....))..))), the folding enthalpy in series [1] is -20.4 kcal/mol. Besides, the Tm in series [2] is 56.2 °C.
In the same order, the values of GCCGTGCGAAAGCGCTGC ((.(.((....)).).)) are -19.6 kcal/mol and 49 °C.
On the same counts, the results for GCCGTGCGAAAGCTAGGC (((..((....))..))) are -32 kcal/mol and 66.9 °C.
On the same counts, the results for GCCGTGCGAAAGCTTGGC (((..((....))..))) are -28.5 kcal/mol and 59.6 °C.
In the case of GCCGTTACGAAAGTAGGC (((..(((....)))))), the folding enthalpy in series [1] was -33.1 kcal/mol. Also, the Tm in series [2] is 54.8 °C.
In the same order, the values of GCCGTTCGAAAGAAGGGC (((.(((....))).))) are -44 kcal/mol and 60.2 °C.
On the same counts, the results for GCCGTTGGAAACAGTGGC (((..((....))..))) are -14.4 kcal/mol and 43.6 °C.
In the same order, the values of GCCTAACGAAAGTTGGC (((.(((....)))))) are -31.3 kcal/mol and 53.7 °C.
Consider GCCTAAGGAAACTTAGGC (((((((....))))))), for which, in series [1], the folding enthalpy is -40.1 kcal/mol. Besides, in series [2], the Tm is 58.3 °C.
In the same order, the values of GCCTACGAAAGTAAGGGC ((((((....)))..))) are -23.9 kcal/mol and 46.8 °C.
On the same counts, the results for GCCTACGAAAGTAGAGGC ((((((....)))..))) are -22.7 kcal/mol and 49.3 °C.
In the same order, the values of GCCTACGAAAGTAGCGGC ((((((....)))..))) are -19.5 kcal/mol and 49.6 °C.
Consider GCCTACGAAAGTATCGGC ((((((....)))..))), for which the folding enthalpy in series [1] was -24.7 kcal/mol. Besides, the Tm in series [2] worked out at 40.6 °C.
As for GCCTACGAAAGTATTGGC ((((((....)))..))), in series [1], the folding enthalpy is -20.5 kcal/mol. Moreover, the Tm in series [2] worked out at 43.4 °C.
For the sequence GCCTACGCGAAAGCGGGC (((..(((....)))))), the folding enthalpy in series [1] is -14.8 kcal/mol. Further, in series [2], the Tm turned out to be 62.1 °C.
On the same counts, the results for GCCTACGGAAACACAGGC ((((..(....)..)))) are -23.3 kcal/mol and 34.6 °C.
In the same order, the values of GCCTACGGAAACATAGGC (((((.(....).))))) are -28.9 kcal/mol and 40.3 °C.
In the same order, the values of GCCTAGCCGAAAGGCGGC (((..(((....)))))) are -14.1 kcal/mol and 59.7 °C.
Consider GCCTAGCGAAAGCACGGC (((..((....))..))), for which, in series [1], the folding enthalpy is -20.3 kcal/mol. Moreover, the Tm in series [2] was 54.9 °C.
In the same order, the values of GCCTAGCGAAAGCAGGGC (((..((....))..))) are -24 kcal/mol and 62.4 °C.
As to GCCTAGCGAAAGCATGGC (((..((....))..))), the folding enthalpy in series [1] is -30.7 kcal/mol. Moreover, in series [2], the Tm worked out at 61.2 °C.
On the same counts, the results for GCCTAGCGAAAGCCAGGC ((((.((....)).)))) are -29.4 kcal/mol and 62.2 °C.
On the same counts, the results for GCCTAGCGAAAGCCGGGC (((..((....))..))) are -20.1 kcal/mol and 57.1 °C.
Consider GCCTAGCGAAAGCCTGGC (((..((....))..))), for which the folding enthalpy in series [1] was -19.6 kcal/mol. The Tm in series [2] was 52.1 °C.
Turning to GCCTAGCGAAAGCGATGC ((.(.((....)).).)), the folding enthalpy in series [1] was -13.4 kcal/mol. For the same sequence, the Tm in series [2] was 44.1 °C.
On the same counts, the results for GCCTAGCGAAAGCTCCGC ((..(((....)))..)) are -9.3 kcal/mol and 25.9 °C.
In the same order, the values of GCCTAGCGAAAGCTTAGC ((..(((....)))..)) are -12.6 kcal/mol and 36.8 °C.
In the same order, the values of GCCTAGCGAAAGCTTCGC ((..(((....)))..)) are -7.98 kcal/mol and 44.6 °C.
Take GCCTAGGGAAACCTAGGC (((((((....))))))): the folding enthalpy in series [1] was -36.9 kcal/mol. Moreover, in series [2], the Tm amounted to 67.5 °C.
On the same counts, the results for GCCTATGGAAACATAGAC (.(((((....))))).) are -17.4 kcal/mol and 32.6 °C.
In the same order, the values of GCCTATGGAAACGTAGGC (((((.(....).))))) are -39.8 kcal/mol and 51.1 °C.
On the same counts, the results for GCCTATTCGAAAGAAGGC (((..(((....)))))) are -20.6 kcal/mol and 38.2 °C.
Turning to GCCTCAGGAAACTGAAGC ((.((((....)))).)), the folding enthalpy in series [1] is -24.9 kcal/mol. For the same sequence, in series [2], the Tm came out at 36.3 °C.
On the same counts, the results for GCCTCAGGAAACTGAGAC (.(((((....))))).) are -20.8 kcal/mol and 38.4 °C.
In the same order, the values of GCCTCAGGAAACTGGGGC (((.(((....))).))) are -41.9 kcal/mol and 56 °C.
On the same counts, the results for GCCTCCGAAAGGAATGGC ((((((....)))..))) are -23 kcal/mol and 49.9 °C.
For the sequence GCCTCCGAAAGGAGTGGC ((((((....)))..))), the folding enthalpy in series [1] is -17.1 kcal/mol. In series [2], the Tm was 50.3 °C.
On to GCCTCCGAAAGGATGGC ((((((....))).))), for which the folding enthalpy in series [1] is -36.6 kcal/mol. Also, in series [2], the Tm was found to be 57 °C.
In the same order, the values of GCCTCGCGAAAGCATGGC (((..((....))..))) are -18.4 kcal/mol and 53.3 °C.
GCCTCGCGAAAGCCACGC ((.(.((....)).).)): the folding enthalpy in series [1] is -6.05 kcal/mol. Moreover, the Tm in series [2] worked out at 20.5 °C.
In the same order, the values of GCCTCGCGAAAGCGACGC ((.((((....)))).)) are -16.5 kcal/mol and 52.6 °C.
On the same counts, the results for GCCTCGCGAAAGCGATGC ((.((((....)))).)) are -16.7 kcal/mol and 58.2 °C.
On the same counts, the results for GCCTCGCGAAAGCTAAGC ((.(.((....)).).)) are -6.03 kcal/mol and 25.6 °C.
For the sequence GCCTCGCGAAAGCTACGC ((.(.((....)).).)), in series [1], the folding enthalpy was -5.87 kcal/mol. The Tm in series [2] turned out to be 20 °C.
Turning to GCCTCGCGAAAGCTTGGC (((..((....))..))), in series [1], the folding enthalpy is -25.5 kcal/mol. The Tm in series [2] amounted to 51.4 °C.
In the same order, the values of GCCTCGGGAAACCGGGGC (((.(((....))).))) are -36.4 kcal/mol and 66.3 °C.
As to GCCTCTGGAAACAGAAGC ((.((((....)))).)), the folding enthalpy in series [1] is -24.2 kcal/mol. The Tm in series [2] stood at 35.6 °C.
On the same counts, the results for GCCTCTTCGAAAGAAGGC (((..(((....)))))) are -14.8 kcal/mol and 39.4 °C.
On the same counts, the results for GCCTGAGAAATCAGGC ((((((....)))))) are -39.2 kcal/mol and 62.5 °C.
On the same counts, the results for GCCTGAGGAAACTTAGGC ((((.((....)).)))) are -31.2 kcal/mol and 48.8 °C.
As for GCCTGCCCGAAAGGGGGC (((..(((....)))))), the folding enthalpy in series [1] is -12.6 kcal/mol. In addition, in series [2], the Tm came out at 58.1 °C.
On the same counts, the results for GCCTGCGGAAACGCAGAC (.(((((....))))).) are -12.1 kcal/mol and 50 °C.
On the same counts, the results for GCCTGGAAACAGGC (((((....))))) are -27.1 kcal/mol and 63.4 °C.
In the same order, the values of GCCTGGCGAAAGCAATGC ((.(.((....)).).)) are -7.84 kcal/mol and 26.9 °C.
For the sequence GCCTGGCGAAAGCCCAGC ((..(((....)))..)), the folding enthalpy in series [1] is -10.9 kcal/mol. In series [2], the Tm was 47.3 °C.
On the same counts, the results for GCCTGGCGAAAGCCTCGC ((..(((....)))..)) are -9.28 kcal/mol and 45.3 °C.
On the same counts, the results for GCCTGGGCGAAAGCCGGC (((..(((....)))))) are -23.7 kcal/mol and 55.2 °C.
On the same counts, the results for GCCTGGGGAAACTCGGGC (((.(.(....).).))) are -31.8 kcal/mol and 46.7 °C.
